Measurements taken from ChEMBL document CHEMBL1124464, “Peripherally acting enkephalin analogues. 2. Polar tri- and tetrapeptides” (1989).

Experiments:
Format in all cases: functional
Mus musculus [1] = experiment: Antinociceptive activity of subcutaneously administered compound in acetic acid (AA) induced writhing mice; details: sc
Summary of the method: (§1)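 Male TFW mice, groups of five to six, given drug subcutaneously (10 mL kg-1), then ip acetic acid 0.6% at 25 mL kg-1. Writhes counted for 5 min beginning 15 min after acetic acid. ED50 = dose reducing writhes 50% versus vehicle, by linear regression.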

Mus musculus [2] = experiment: Antinociceptive activity of perorally administered compound (20 mg) in phenyl-p-benzoquinone induced writhing mice
Summary of the method: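 Female CD1 mice (Charles River), groups of five to six, dosed orally by blunt intragastric needle (10 mL kg-1) 30 min before ip PBQ at 2.5 mg kg-1. Abdominal constrictions/hind-limb extensions were counted over 2.5 min starting 10 min after PBQ. ED50 is the dose halving writhes versus vehicle, estimated by linear regression.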

Mus musculus [3] = experiment: Antinociceptive activity of subcutaneously administered compound in phenyl-p-benzoquinone induced writhing mice
Summary of the method: (§2)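 Groups of five to six female CD1 mice given drug subcutaneously (10 mL kg-1) 30 min before ip phenyl-p-benzoquinone 2.5 mg kg-1. Writhes (abdominal constrictions/hind-limb extensions) counted over 2.5 min from 10 min post-PBQ. ED50, the dose giving 50% fewer writhes than vehicle, from linear regression.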

Cavia porcellus [4] = species on record: Cavia porcellus; experiment: Inhibition of electrically induced contractions on the guinea pig ileum; details: read-out: ED50 (the source's name)
Summary of the method: (§3)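 Guinea pig ileum contractions evoked by coaxial stimulation at 0.1 Hz, 0.5-ms pulses, supramaximal voltage, recorded isometrically; dose-response curves built with 15-min washout between doses.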

Mus musculus [5] = species on record: Mus musculus; experiment: Dose ratio in the presence and absence of the peripheral opioid antagonist in N-methyl-nalorphine in AA writhing mice
Summary of the method: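 Acetic acid (0.6%, ip) writhing in male TFW mice; N-methylnalorphine 11.5 mg kg-1 ip 20 min before subcutaneous agonist. Writhes counted 5 min from 15 min post-irritant. Dose ratio taken as the shift between parallel regression lines with and without antagonist.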

Rodentia sp. [6] = experiment: Antinociceptive activity in the hot plate test (central activity) in rodents, when compound administered subcutaneously at 10 mg
Summary of the method: (§4)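 Male CFLP mice, groups of five to six, placed on a copper surface held at 55 °C; latency to paw licking/shaking or jumping recorded, 30-s cut-off. Drug given subcutaneously at 10 mL kg-1. ED50 = dose doubling response latency versus vehicle, by parallel-line probit analysis.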

Rodentia sp. [7] = experiment: Antinociceptive activity in the hot plate test (central activity) in rodents, when compound administered subcutaneously at; details: sc
Summary of the method: (§5)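 Male CFLP mice (Hacking and Churchill), groups of five to six, dosed sc at 10 mL kg-1 and placed on a copper surface held at 55 °C. Signs of discomfort (paw licking/shaking, jumping) were scored, with a 30-s cut-off. ED50 is the dose doubling response latency versus vehicle, estimated by parallel-line probit analysis.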

Mus musculus [8] = experiment: Antinociceptive activity of perorally administered compound in phenyl-p-benzoquinone induced writhing mice; details: po
Summary of the method: (§6)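 Female CD1 mice, groups of five to six, dosed orally by blunt intragastric needle (10 mL kg-1) 30 min before ip phenyl-p-benzoquinone 2.5 mg kg-1. Abdominal constrictions/hind-limb extensions counted over 2.5 min starting 10 min after PBQ. ED50 = dose halving writhes versus vehicle, by linear regression.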

Mus musculus [9] = experiment: (§7) Antinociceptive activity in the hot plate test (central activity) in rodents, when compound administered subcutaneously at 50 mg; summary of the method: as §5
Mus musculus [10] = experiment: Antinociceptive activity of subcutaneously administered compound (30 mg) in acetic acid (AA) induced writhing mice; summary of the method: as §1
Mus musculus [11] = experiment: (§8) Antinociceptive activity of subcutaneously administered compound (1 mg) in phenyl-p-benzoquinone induced writhing mice
Summary of the method: (§9)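 Female CD1 mice (Charles River), groups of five to six, given vehicle or drug sc (10 mL kg-1) 30 min before ip phenyl-p-benzoquinone at 2.5 mg kg-1 (10 mL kg-1). Writhes were counted for 2.5 min from 10 min post-irritant. ED50, the dose giving a 50% reduction in writhes relative to vehicle, was obtained by linear regression.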

Mus musculus [12] = experiment: (§10) Antinociceptive activity of subcutaneously administered compound (10 mg) in phenyl-p-benzoquinone induced writhing mice; summary of the method: as §9
Mus musculus [13] = experiment: as §8; summary of the method: as §2; remark: listed apart in the source
Mus musculus [14] = experiment: Antinociceptive activity of subcutaneously administered compound (100 mg) in acetic acid (AA) induced writhing mice; summary of the method: as §1
Rodentia sp. [15] = experiment: Antinociceptive activity in the hot plate test (central activity) in rodents, when compound administered subcutaneously at 100 mg; summary of the method: as §4
Mus musculus [16] = experiment: Antinociceptive activity of perorally administered compound (50 mg) in phenyl-p-benzoquinone induced writhing mice; summary of the method: as §6
Mus musculus [17] = experiment: as §10; summary of the method: as §2; remark: listed apart in the source
Cavia porcellus [18] = experiment: Inhibition of electrically induced contractions on the guinea pig ileum at […] after dosing.; summary of the method: as §3
Rodentia sp. [19] = experiment: as §7; summary of the method: as §4
[20] = Mus musculus, sc, read-out: ED50

Compound `CC(=O)O.CCN(CCc1ccc(Br)cc1)C(=O)CNC(=O)[C@@H](CCCN=C(N)N)NC(=O)[C@H](Cc1ccc(O)cc1)N=C(N)N` has an ED50 (Mus musculus [1]) of 0.35 mg/kg, an Inhibition (Mus musculus [2]) of 15% and an ED50 (Mus musculus [3]; [20]) of 3.4 mg/kg. The EC50 (Cavia porcellus [4]) was 216 nM, the Ratio (Mus musculus [5]) was 1.5 and the Inhibition (Rodentia sp. [6]) was 0%.
With `CC(=O)O.CCN(CCc1ccccc1F)C(=O)CNC(=O)[C@@H](CCCN=C(N)N)NC(=O)[C@H](Cc1ccc(O)cc1)N=C(N)N` the ED50 (Rodentia sp. [7]) was 22.2 mg/kg, the ED50 (Mus musculus [1]) was 0.17 mg/kg and the ED50 (Mus musculus [8]) was ~50 mg/kg. It also gave an ED50 (Mus musculus [3]; [20]) of 0.9 mg/kg, an EC50 (Cavia porcellus [4]) of 24.6 nM and a Ratio (Mus musculus [5]) of 9.8.
`CC(=O)O.CCN(Cc1ccc(F)cc1)C(=O)CNC(=O)[C@@H](CCCN=C(N)N)NC(=O)[C@H](Cc1ccc(O)cc1)N=C(N)N` gave an ED50 (Mus musculus [1]) of 0.32 mg/kg, an Inhibition (Mus musculus [2]) of 12% and an Inhibition (Mus musculus [9]) of 0%. The ED50 (Mus musculus [3]) was 1.7 mg/kg, the EC50 (Cavia porcellus [4]) was 46 nM and the Ratio (Mus musculus [5]) was 6.4.
`CC(=O)O.CCN(CCc1ccc(S(N)(=O)=O)cc1)C(=O)CNC(=O)[C@@H](CCCN=C(N)N)NC(=O)[C@H](Cc1ccc(O)cc1)N=C(N)N` gave an Inhibition (Mus musculus [10]) of 0% and an EC50 (Cavia porcellus [4]) of 4900 nM.
`CC(=O)O.CCN(CCc1ccc2ccccc2c1)C(=O)CNC(=O)[C@@H](CCCN=C(N)N)NC(=O)[C@H](Cc1ccc(O)cc1)N=C(N)N` gave an Inhibition (Mus musculus [2]) of 0% and an Inhibition (Mus musculus [11]) of 11%.
Work on `CC(=O)O.CCN(CCc1ccccc1C(F)(F)F)C(=O)CNC(=O)[C@@H](CCCN=C(N)N)NC(=O)[C@H](Cc1ccc(O)cc1)N=C(N)N` yielded an Inhibition (Mus musculus [2]) of 0%, an EC50 (Cavia porcellus [4]) of 28.4 nM and an Inhibition (Mus musculus [12]) of 40%.
For `CC(=O)O.CCN(CCc1ccc(Br)cc1)C(=O)CNC(=O)[C@@H](CCCN=C(N)N)NC(=O)[C@@H](N)Cc1ccc(O)cc1`, the Inhibition (Mus musculus [2]) was 0%, the Inhibition (Mus musculus [13]) was 10% and the EC50 (Cavia porcellus [4]) was < 100 nM. For the same compound, the Inhibition (Mus musculus [14]) was 0% and the Inhibition (Rodentia sp. [15]) was 0%.
In the case of `CC(=O)O.CCN(Cc1ccc([N+](=O)[O-])cc1)C(=O)CNC(=O)[C@@H](CCCN=C(N)N)NC(=O)[C@@H](N)Cc1ccc(O)cc1`, the ED50 (Mus musculus [1]) is reported as 0.02 mg/kg, the Inhibition (Mus musculus [9]) is reported as 0% and the EC50 (Cavia porcellus [4]) is reported as 9.7 nM. It also gave an Inhibition (Mus musculus [16]) of 0%, a Ratio (Mus musculus [5]) of 2.8 and an Inhibition (Mus musculus [17]) of 0%.
`CC(=O)O.CCN(CCc1ccc(S(N)(=O)=O)cc1)C(=O)CNC(=O)[C@@H](CCCN=C(N)N)NC(=O)[C@@H](N)Cc1ccc(O)cc1` was tested, and the EC50 (Cavia porcellus [4]) was 11000 nM and the Inhibition (Mus musculus [14]) was 0%.
In the case of `CC(=O)O.CCN(CCc1ccc([N+](=O)[O-])o1)C(=O)CNC(=O)[C@@H](CCCN=C(N)N)NC(=O)[C@@H](N)Cc1ccc(O)cc1`, the Inhibition (Mus musculus [2]) is reported as 0% and the Inhibition (Mus musculus [13]) is reported as 0%.
`CC(=O)O.CCN(CCNC(=O)[C@@H](CCCN=C(N)N)NC(=O)[C@@H](N)Cc1ccc(O)cc1)CCc1ccc([N+](=O)[O-])cc1` gave an Inhibition (Cavia porcellus [18]) of 25%.
Compound `CC(=O)O.CCN(Cc1ccccc1[N+](=O)[O-])C(=O)CNC(=O)[C@@H](CCCN=C(N)N)NC(=O)[C@@H](N)Cc1ccc(O)cc1` has an Inhibition (Rodentia sp. [19]) of 0%, an ED50 (Mus musculus [1]) of 6.1 mg/kg and an ED50 (Mus musculus [3]; [20]) of 60.3 mg/kg. For the same compound, the EC50 (Cavia porcellus [4]) was 522 nM and the Ratio (Mus musculus [5]) was 2.8.
